Tested on: HEK-293T
Test: Multiplex assay against HEK293T
Assay type: toxicity, cell-based
Settings: human
Method in brief: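 Four dyes were applied at seeding to live cells: Hoechst33342, BioTracker Green Microtubule Cytoskeleton Dye, MitoTracker Red and Annexin V Alexa Fluor 680. Imaging after compound addition used a CQ1 microscope at 37°C and 5% CO2. CellPathfinder machine-learning gating then sorted cells into Hoechst high-intensity objects or normal cells, normal cells into healthy, pyknosed or fragmented nuclei, and pyknosed cells into mitotic or apoptotic, with tubulin, mitochondrial-mass and membrane-permeability phenotypes given as per cents of healthy-nucleus cells.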

[1] = 12 h, 1 µM, compound concentration 1 uM, replicate 1
[2] = 12 h, 1 µM, compound concentration 1 uM, replicate 2
[3] = 12 h, 10 µM, compound concentration 10 uM, replicate 1
[4] = 12 h, 10 µM, compound concentration 10 uM, replicate 2
[5] = 24 h, 1 µM, compound concentration 1 uM, replicate 1
[6] = 24 h, 1 µM, compound concentration 1 uM, replicate 2
[7] = 24 h, 10 µM, compound concentration 10 uM, replicate 1
[8] = 24 h, 10 µM, compound concentration 10 uM, replicate 2
[9] = 48 h, 1 µM, compound concentration 1 uM, replicate 1
[10] = 48 h, 1 µM, compound concentration 1 uM, replicate 2
[11] = 48 h, 10 µM, compound concentration 10 uM, replicate 1
[12] = 48 h, 10 µM, compound concentration 10 uM, replicate 2

SMILES: O=C(NCC(=O)N1CC[C@H](N[C@H]2CC[C@@](O)(c3ccc(-c4ncccn4)cn3)CC2)C1)c1cccc(C(F)(F)F)c1 [PF-4136309]
- Population Apoptotic (%) [1]: 44%
- Population Fragmented Nuclei (%) [1]: 6%
- Population Healthy Nuclei (%) [1]: 80%
- Population Hoechst High Intensity Objects (%) [1]: 4%
- Population Membrane Permeable-Phenotype (%) [1]: 0%
- Population Mitochondria Different-Phenotype (%) [1]: 41%
- Population Mitotic Cells (%) [1]: 56%
- Population Normal (%) [1]: 95%
- Population Pyknosed Nuclei (%) [1]: 13%
- Population Tubulin-Different-Phenotype (%) [1]: 32%
- Total Cell Count [1]: 393
- Population Apoptotic (%) [2]: 34%
- Population Fragmented Nuclei (%) [2]: 5%
- Population Hoechst High Intensity Objects (%) [2]: 6%
- Population Mitochondria Different-Phenotype (%) [2]: 56%
- Population Mitotic Cells (%) [2]: 66%
- Population Normal (%) [2]: 93%
- Population Tubulin-Different-Phenotype (%) [2]: 15%
- Total Cell Count [2]: 389
- Population Apoptotic (%) [3]: 39%
- Population Fragmented Nuclei (%) [3]: 7%
- Population Healthy Nuclei (%) [3]: 76%
- Population Hoechst High Intensity Objects (%) [3]: 7%
- Population Membrane Permeable-Phenotype (%) [3]: 0%
- Population Mitochondria Different-Phenotype (%) [3]: 53%
- Population Mitotic Cells (%) [3]: 60%
- Population Normal (%) [3]: 92%
- Population Pyknosed Nuclei (%) [3]: 15%
- Population Tubulin-Different-Phenotype (%) [3]: 55%
- Total Cell Count [3]: 358
- Population Apoptotic (%) [4]: 48%
- Population Fragmented Nuclei (%) [4]: 3%
- Population Healthy Nuclei (%) [4]: 81%
- Population Hoechst High Intensity Objects (%) [4]: 6%
- Population Mitochondria Different-Phenotype (%) [4]: 75%
- Population Mitotic Cells (%) [4]: 51%
- Population Normal (%) [4]: 93%
- Population Pyknosed Nuclei (%) [4]: 14%
- Population Tubulin-Different-Phenotype (%) [4]: 45%
- Total Cell Count [4]: 295
- Population Apoptotic (%) [5]: 25%
- Population Fragmented Nuclei (%) [5]: 10%
- Population Healthy Nuclei (%) [5]: 80%
- Population Hoechst High Intensity Objects (%) [5]: 2%
- Population Membrane Permeable-Phenotype (%) [5]: 0%
- Population Mitochondria Different-Phenotype (%) [5]: 26%
- Population Mitotic Cells (%) [5]: 74%
- Population Normal (%) [5]: 97%
- Population Pyknosed Nuclei (%) [5]: 9%
- Population Tubulin-Different-Phenotype (%) [5]: 15%
- Total Cell Count [5]: 561
- Population Apoptotic (%) [6]: 39%
- Population Fragmented Nuclei (%) [6]: 8%
- Population Hoechst High Intensity Objects (%) [6]: 5%
- Population Mitochondria Different-Phenotype (%) [6]: 31%
- Population Mitotic Cells (%) [6]: 60%
- Population Normal (%) [6]: 94%
- Population Pyknosed Nuclei (%) [6]: 11%
- Population Tubulin-Different-Phenotype (%) [6]: 13%
- Total Cell Count [6]: 485
- Population Apoptotic (%) [7]: 35%
- Population Fragmented Nuclei (%) [7]: 10%
- Population Healthy Nuclei (%) [7]: 73%
- Population Hoechst High Intensity Objects (%) [7]: 7%
- Population Membrane Permeable-Phenotype (%) [7]: 1%
- Population Mitochondria Different-Phenotype (%) [7]: 39%
- Population Mitotic Cells (%) [7]: 64%
- Population Normal (%) [7]: 92%
- Population Pyknosed Nuclei (%) [7]: 16%
- Population Tubulin-Different-Phenotype (%) [7]: 36%
- Total Cell Count [7]: 450
- Population Apoptotic (%) [8]: 57%
- Population Fragmented Nuclei (%) [8]: 8%
- Population Healthy Nuclei (%) [8]: 80%
- Population Hoechst High Intensity Objects (%) [8]: 5%
- Population Membrane Permeable-Phenotype (%) [8]: 0%
- Population Mitochondria Different-Phenotype (%) [8]: 54%
- Population Mitotic Cells (%) [8]: 42%
- Population Normal (%) [8]: 94%
- Population Pyknosed Nuclei (%) [8]: 11%
- Population Tubulin-Different-Phenotype (%) [8]: 27%
- Total Cell Count [8]: 384
- Population Apoptotic (%) [9]: 18%
- Population Fragmented Nuclei (%) [9]: 16%
- Population Healthy Nuclei (%) [9]: 78%
- Population Hoechst High Intensity Objects (%) [9]: 0%
- Population Membrane Permeable-Phenotype (%) [9]: 1%
- Population Mitochondria Different-Phenotype (%) [9]: 14%
- Population Mitotic Cells (%) [9]: 81%
- Population Normal (%) [9]: 99%
- Population Pyknosed Nuclei (%) [9]: 4%
- Population Tubulin-Different-Phenotype (%) [9]: 9%
- Total Cell Count [9]: 1007
- Population Apoptotic (%) [10]: 27%
- Population Healthy Nuclei (%) [10]: 77%
- Population Hoechst High Intensity Objects (%) [10]: 2%
- Population Membrane Permeable-Phenotype (%) [10]: 0%
- Population Mitochondria Different-Phenotype (%) [10]: 16%
- Population Mitotic Cells (%) [10]: 72%
- Population Normal (%) [10]: 97%
- Population Pyknosed Nuclei (%) [10]: 5%
- Population Tubulin-Different-Phenotype (%) [10]: 11%
- Total Cell Count [10]: 907
- Population Apoptotic (%) [11]: 31%
- Population Fragmented Nuclei (%) [11]: 13%
- Population Healthy Nuclei (%) [11]: 75%
- Population Hoechst High Intensity Objects (%) [11]: 5%
- Population Membrane Permeable-Phenotype (%) [11]: 0%
- Population Mitochondria Different-Phenotype (%) [11]: 34%
- Population Mitotic Cells (%) [11]: 68%
- Population Normal (%) [11]: 94%
- Population Pyknosed Nuclei (%) [11]: 11%
- Population Tubulin-Different-Phenotype (%) [11]: 23%
- Total Cell Count [11]: 636
- Population Apoptotic (%) [12]: 43%
- Population Fragmented Nuclei (%) [12]: 11%
- Population Healthy Nuclei (%) [12]: 79%
- Population Hoechst High Intensity Objects (%) [12]: 4%
- Population Mitochondria Different-Phenotype (%) [12]: 46%
- Population Mitotic Cells (%) [12]: 56%
- Population Normal (%) [12]: 95%
- Population Pyknosed Nuclei (%) [12]: 8%
- Population Tubulin-Different-Phenotype (%) [12]: 30%
- Total Cell Count [12]: 468

SMILES: CCCN1CCC[C@@H]2Cc3n[nH]cc3C[C@H]21.Cl [QUINPIROLE HYDROCHLORIDE]
- Population Apoptotic (%) [1]: 32%
- Population Fragmented Nuclei (%) [1]: 6%
- Population Healthy Nuclei (%) [1]: 84%
- Population Hoechst High Intensity Objects (%) [1]: 6%
- Population Membrane Permeable-Phenotype (%) [1]: 0%
- Population Mitochondria Different-Phenotype (%) [1]: 37%
- Population Mitotic Cells (%) [1]: 67%
- Population Normal (%) [1]: 93%
- Population Pyknosed Nuclei (%) [1]: 9%
- Population Tubulin-Different-Phenotype (%) [1]: 22%
- Total Cell Count [1]: 447
- Population Apoptotic (%) [2]: 63%
- Population Fragmented Nuclei (%) [2]: 4%
- Population Healthy Nuclei (%) [2]: 82%
- Population Hoechst High Intensity Objects (%) [2]: 3%
- Population Mitochondria Different-Phenotype (%) [2]: 67%
- Population Mitotic Cells (%) [2]: 36%
- Population Normal (%) [2]: 96%
- Population Pyknosed Nuclei (%) [2]: 12%
- Population Tubulin-Different-Phenotype (%) [2]: 26%
- Total Cell Count [2]: 294
- Population Apoptotic (%) [3]: 55%
- Population Fragmented Nuclei (%) [3]: 11%
- Population Healthy Nuclei (%) [3]: 72%
- Population Hoechst High Intensity Objects (%) [3]: 9%
- Population Membrane Permeable-Phenotype (%) [3]: 0%
- Population Mitochondria Different-Phenotype (%) [3]: 53%
- Population Mitotic Cells (%) [3]: 44%
- Population Normal (%) [3]: 90%
- Population Pyknosed Nuclei (%) [3]: 15%
- Population Tubulin-Different-Phenotype (%) [3]: 40%
- Total Cell Count [3]: 381
- Population Apoptotic (%) [4]: 46%
- Population Fragmented Nuclei (%) [4]: 5%
- Population Healthy Nuclei (%) [4]: 78%
- Population Hoechst High Intensity Objects (%) [4]: 5%
- Population Mitochondria Different-Phenotype (%) [4]: 69%
- Population Mitotic Cells (%) [4]: 53%
- Population Normal (%) [4]: 94%
- Population Pyknosed Nuclei (%) [4]: 16%
- Population Tubulin-Different-Phenotype (%) [4]: 26%
- Total Cell Count [4]: 312
- Population Apoptotic (%) [5]: 30%
- Population Fragmented Nuclei (%) [5]: 12%
- Population Healthy Nuclei (%) [5]: 79%
- Population Hoechst High Intensity Objects (%) [5]: 3%
- Population Membrane Permeable-Phenotype (%) [5]: 0%
- Population Mitochondria Different-Phenotype (%) [5]: 17%
- Population Mitotic Cells (%) [5]: 70%
- Population Normal (%) [5]: 96%
- Population Pyknosed Nuclei (%) [5]: 8%
- Population Tubulin-Different-Phenotype (%) [5]: 14%
- Total Cell Count [5]: 600
- Population Apoptotic (%) [6]: 29%
- Population Fragmented Nuclei (%) [6]: 8%
- Population Healthy Nuclei (%) [6]: 81%
- Population Hoechst High Intensity Objects (%) [6]: 2%
- Population Mitochondria Different-Phenotype (%) [6]: 37%
- Population Normal (%) [6]: 97%
- Population Pyknosed Nuclei (%) [6]: 9%
- Population Tubulin-Different-Phenotype (%) [6]: 16%
- Total Cell Count [6]: 390
- Population Apoptotic (%) [7]: 45%
- Population Fragmented Nuclei (%) [7]: 10%
- Population Healthy Nuclei (%) [7]: 77%
- Population Hoechst High Intensity Objects (%) [7]: 4%
- Population Membrane Permeable-Phenotype (%) [7]: 0%
- Population Mitochondria Different-Phenotype (%) [7]: 38%
- Population Mitotic Cells (%) [7]: 54%
- Population Normal (%) [7]: 95%
- Population Pyknosed Nuclei (%) [7]: 11%
- Population Tubulin-Different-Phenotype (%) [7]: 27%
- Total Cell Count [7]: 529
- Population Apoptotic (%) [8]: 43%
- Population Fragmented Nuclei (%) [8]: 7%
- Population Healthy Nuclei (%) [8]: 78%
- Population Hoechst High Intensity Objects (%) [8]: 2%
- Population Mitochondria Different-Phenotype (%) [8]: 43%
- Population Mitotic Cells (%) [8]: 56%
- Population Normal (%) [8]: 97%
- Population Pyknosed Nuclei (%) [8]: 13%
- Population Tubulin-Different-Phenotype (%) [8]: 13%
- Total Cell Count [8]: 406
- Population Apoptotic (%) [9]: 21%
- Population Fragmented Nuclei (%) [9]: 16%
- Population Healthy Nuclei (%) [9]: 76%
- Population Hoechst High Intensity Objects (%) [9]: 1%
- Population Membrane Permeable-Phenotype (%) [9]: 1%
- Population Mitochondria Different-Phenotype (%) [9]: 9%
- Population Mitotic Cells (%) [9]: 78%
- Population Normal (%) [9]: 98%
- Population Pyknosed Nuclei (%) [9]: 6%
- Population Tubulin-Different-Phenotype (%) [9]: 10%
- Total Cell Count [9]: 1105
- Population Apoptotic (%) [10]: 33%
- Population Fragmented Nuclei (%) [10]: 11%
- Population Healthy Nuclei (%) [10]: 84%
- Population Hoechst High Intensity Objects (%) [10]: 2%
- Population Mitochondria Different-Phenotype (%) [10]: 19%
- Population Mitotic Cells (%) [10]: 66%
- Population Pyknosed Nuclei (%) [10]: 4%
- Population Tubulin-Different-Phenotype (%) [10]: 8%
- Total Cell Count [10]: 649
- Population Apoptotic (%) [11]: 40%
- Population Fragmented Nuclei (%) [11]: 15%
- Population Healthy Nuclei (%) [11]: 78%
- Population Hoechst High Intensity Objects (%) [11]: 2%
- Population Membrane Permeable-Phenotype (%) [11]: 1%
- Population Mitochondria Different-Phenotype (%) [11]: 23%
- Population Mitotic Cells (%) [11]: 59%
- Population Normal (%) [11]: 97%
- Population Pyknosed Nuclei (%) [11]: 6%
- Population Tubulin-Different-Phenotype (%) [11]: 15%
- Total Cell Count [11]: 772
- Population Apoptotic (%) [12]: 33%
- Population Fragmented Nuclei (%) [12]: 13%
- Population Healthy Nuclei (%) [12]: 80%
- Population Hoechst High Intensity Objects (%) [12]: 1%
- Population Membrane Permeable-Phenotype (%) [12]: 0%
- Population Mitochondria Different-Phenotype (%) [12]: 28%
- Population Mitotic Cells (%) [12]: 66%
- Population Normal (%) [12]: 98%
- Population Tubulin-Different-Phenotype (%) [12]: 13%
- Total Cell Count [12]: 654

Source: ChEMBL document CHEMBL5058577, “EUbOPEN Chemogenomics Library 2 (Multiplex)” (2022)
